A selection: hits, their analogues and other compounds. The true share with any hit is near 2.3%.
Arr AP2 block: human beta-arrestin and AP2 interaction inhibition. FITC-arrestin peptide / GST-AP2 beads, flow cytometry; AP2 beta2 appendage carries R879A mutation. inhibition, % at 10 µM. actives 0.31% (n = 340,000);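 active means inhibition above a set limit, near 3 SD of compounds lacking own fluorescence, cut at about 54% in these data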;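 further: plate controls were DMSO wells for no effect and 5 µM unlabelled arrestin peptide for full effect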
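Material – GST-tagged AP2 beta2-adaptin appendage (R879A) on 4 µm glutathione beads · Probe or stimulus – fluorescein-tagged arrestin peptide at 50 nM final · Timing – 12 min plus 1 h, RT · Detection – bead flow cytometry, FITC channel · Read-out basis – inhibition as reduced fluorescein signal on beads, percent · Medium – PBS plus Tween 20 (0.05%) and BSA (0.1%)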
HIV Env fusion: blocks HIV Env-driven cell-cell fusion; HeLa-JRFL Env/CEM21 cell fusion, luciferase; inhibition, % at 12.3 µM; actives 1.1% (n = 360,000);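 active means mean replicate inhibition score of at least 50 and every replicate individually at or above 50; inconclusive means only one of the two criteria met; inactive means mean below 50 and not all replicates reaching 50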;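 further: 0% = plate neutral controls and 100% = maraviroc near 300 nM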
PfHsp90 yeast 2: reduces growth (ATP signal) of yeast expressing P. falciparum Hsp90; inhibition, % at 9.4 µM; actives 0.32% (n = 310,000); S. cerevisiae expressing PfHsp90, BacTiter-Glo ATP, 48 h; yeast lacking PDR1 and PDR3 efflux regulators; AID 504621;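 active means every replicate shows inhibition above about 80%, whatever the replicate mean, limit read from the data; inconclusive means mean inhibition reaches the set limit but some replicate falls short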;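 further: 0% = DMSO neutral controls and 100% = 20 µM radicicol positive controls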
N-glyco inh: blocks N-linked glycosylation in D54 reporter cells. D54 ERlucT glycosylation luciferase reporter, 24 h; percent of 100 nM tunicamycin response. reporter increase, % at 12.5 µM. actives 0.23% (n = 360,000). AID 588692;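 active means mean luciferase reporter signal, scaled so untreated is 0 and the glycosylation-blocking control 100, at or above a set limit in every replicate; inconclusive means mean reaches the limit but not every replicate does; inactive means mean below the limit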;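 further: luciferase carries N-glycosylation sites so blocking glycosylation raises the light; 0% = median of neutral control wells and 100% = median of 100 nM tunicamycin wells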
Rtt109 Vps75: blocks Candida albicans Rtt109/Vps75 acetyltransferase activity; inhibition, % at 34.9 µM; AID 540336; Q5AAJ8; actives 0.16% (n = 330,000); purified Rtt109/Vps75, ThioGlo CoA-SH fluorescence, 4 h;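 active means inhibition of at least 50% in every replicate; inconclusive means best replicate reaches 50% inhibition but some replicates fall short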
Target sequence (Q5AAJ8 whole entry, looked up): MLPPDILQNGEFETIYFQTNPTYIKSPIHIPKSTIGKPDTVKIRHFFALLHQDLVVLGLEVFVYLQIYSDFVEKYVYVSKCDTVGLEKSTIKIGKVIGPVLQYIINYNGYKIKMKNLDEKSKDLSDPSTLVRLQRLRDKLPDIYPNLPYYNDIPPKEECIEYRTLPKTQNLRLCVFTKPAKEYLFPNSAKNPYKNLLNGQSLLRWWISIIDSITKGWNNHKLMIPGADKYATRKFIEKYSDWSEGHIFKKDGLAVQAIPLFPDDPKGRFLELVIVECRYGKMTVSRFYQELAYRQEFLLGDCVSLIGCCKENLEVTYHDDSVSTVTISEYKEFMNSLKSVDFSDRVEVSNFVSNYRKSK
PAX8 reporter: lowers PAX8-driven luciferase in RMG-I cells; actives 1.2% (n = 360,000); AID 652154; RMG-I TPO-luciferase reporter, SteadyGlo, 24 h; inhibition, % at 12.6 µM;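 active means mean replicate inhibition at least 60% with every replicate also reaching 60%; inconclusive means only one of the two criteria is met; inactive means mean below 60% and not all replicates reaching 60%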;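 further: luciferase light reporting Pax8 driven TPO promoter activity; plate controls were median of neutral control wells for no effect and mitoxantrone controls for full effect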
* hit, by the source's call; ? = inconclusive; / = no result given; [ ] = dose if it differs, or a comment.

SMILES	Arr AP2 block	HIV Env fusion	PfHsp90 yeast 2	N-glyco inh	Rtt109 Vps75	PAX8 reporter
CC(=O)C1=C(O)C(=O)N(c2ccc(C(=O)O)cc2)C1c1ccc([N+](=O)[O-])cc1 (centres undefined)	-3	3	-7	2	1	5
O=C1C(F)=CC(COC(c2ccccc2)(c2ccccc2)c2ccccc2)OC1n1cc(F)c(=O)[nH]c1=O (centres undefined)	-7	?	102*	-21	-13	18
Cn1c(=O)oc2cc(S(=O)(=O)N3CCCCC3)ccc21	6	21	-8	2	4	9
C[C@@H]1CN([C@@H](C)CO)C(=O)c2cc(NC(=O)Nc3ccc(C(F)(F)F)cc3)ccc2O[C@@H](C)CCCCO[C@H]1CN(C)Cc1ccccc1	/	16[16.7 µM]	/	/	/	66*
Cc1cccc(COCC(Cc2ccccc2)N2CCN(C(=O)c3ccc(Cl)c(Cl)c3)CCC2=O)c1 (centres undefined)	-4	95*	-13	-2	8	7
CC(=O)OC1c2ccccc2C(=O)N1c1ccccc1C (centres undefined)	4	77*	2	2	4	-5
CN(CC(=O)NCC(=O)Nc1ccc(F)cc1)CC(=O)Nc1ccc(Cl)c(C(F)(F)F)c1	0	/	/	1	-7	16
COc1ccc(/C=C2\SC(=S)N(CCCC(=O)NC34CC5CC(CC(O)(C5)C3)C4)C2=O)cc1	/	38[16.7 µM]	/	/	/	/
CS(=O)(=O)Nc1cccc(-c2cc(NC=O)c3ncc(-c4ccc(F)c(Cl)c4)n3c2)c1	/	-13	/	6	/	64*
O=C(Oc1ccc(Cl)c2cccnc12)c1cccnc1	-8	-228	112*	9	-2	12
O=C1C(=O)N(CCN2CCOCC2)C(c2ccc(Cl)c(Cl)c2)/C1=C(/O)c1ccc2c(c1)OCO2 (centres undefined)	42	63*	1	1	1	20
C[C@]12CC[C@@H]3c4ccc(O)cc4CC[C@H]3[C@@H]1CC[C@@H]2O	9	7	-5	1	9	6
O=C(O)C[C@@H]1C[C@@H]2c3cc(NS(=O)(=O)c4ccccc4)ccc3O[C@@H]2[C@H](CO)O1	/	/	/	/	/	-7
C[C@@H]1CN([C@H](C)CO)C(=O)c2c(c3ccccc3n2C)-c2ccccc2CO[C@H]1CN(C)C	/	-18[16.7 µM]	/	/	/	-37
Cc1ccsc1CN(C)C(=O)c1cc(S(=O)(=O)N2CCOCC2)ccc1N1CCCC1	-8	/	-13	1	-2	13
C[C@@H]1CN([C@H](C)CO)C(=O)c2cc(NS(=O)(=O)c3ccccc3)ccc2O[C@@H](C)CCCCO[C@@H]1CN(C)CC1CCCCC1	/	4[16.7 µM]	/	/	/	89*
N#Cc1ccc(NC(=O)COC(=O)C2CCC2)cc1	/	?	/	1	/	113*
Oc1ccc(Cl)c2cccnc12	3	-31	108*	5	0	15
C[C@H](CO)N1C[C@H](C)[C@H](CN(C)S(=O)(=O)c2ccc(F)cc2)Oc2ncc(C#CC(C)(C)O)cc2C1=O	/	5[16.7 µM]	/	/	/	/
COc1ccc(C(=O)Nc2ccc3c(c2)OC[C@@H](C)NC[C@@H](C)[C@H](OC)CN(C)C3=O)cc1	/	-9[16.7 µM]	/	/	/	/
CO[C@@H]1CN(C)C(=O)c2cc(NC(=O)c3ccno3)ccc2OC[C@H](C)NC[C@@H]1C	/	-5[16.7 µM]	/	/	/	-6
CCC(C)(C)c1ccc(OCCCC[n+]2ccccc2)c(C(C)(C)CC)c1	-2	77*	-36	5	?	88*
Cc1cccc(CCNC(=O)CCc2nc(-c3ccccc3F)no2)c1	0	/	/	-2	-4	/
COC(=O)c1c(C)oc(C)c1S(=O)(=O)NC(c1ccccc1)c1ccccc1	34	68*	15	-3	6	-1
CN(C)S(=O)(=O)c1ccc(Cl)c(NC(=O)CSc2nc3c(cc2C#N)C(=O)CC(C)(C)C3)c1	-1	7	2	1	5	30
SMILES	Arr AP2 block	HIV Env fusion	PfHsp90 yeast 2	N-glyco inh	Rtt109 Vps75	PAX8 reporter
O=c1c2sccc2nc(SCc2ccc([N+](=O)[O-])cc2)n1Cc1ccccn1	1	/	-33	-4	-1	69*
COc1ccc(S(=O)(=O)Nc2ccc3c(c2)C(=O)N([C@@H](C)CO)C[C@H](C)[C@H](CN(C)S(=O)(=O)c2cn(C)cn2)OCCCC[C@@H](C)O3)cc1	/	-4[16.7 µM]	/	/	/	-13
O=C(Oc1c(CN2CCOCC2)cc(Cl)c2cccnc12)c1cccs1	29	15	15	-10	6	71*
O=C(Nc1cc(S(=O)(=O)N2CCCCC2)ccc1N1CCOCC1)c1cc(=O)[nH]c2ccccc12	-3	2	34	-1	10	2
COc1ccc(CN(C)C[C@H]2OCCCC[C@H](C)Oc3ccc(NC(=O)Nc4ccc(C(F)(F)F)cc4)cc3C(=O)N([C@H](C)CO)C[C@@H]2C)cc1	/	?	/	/	/	83*
Cc1ccc(NC(=O)c2cc(-c3cc(Cl)ccc3C)n[nH]2)cc1NS(C)(=O)=O	/	65*	/	0	/	40
O=C(Nc1ccccc1N1CCCC1)c1ccc([N+](=O)[O-])o1	3	-8	-3	16	-2	77*
O=C(CN1CCc2ccccc21)NCc1ccc2c(c1)OCO2	10	2	-7	-2	/	-11
COC(=O)c1ccc(C)c(NS(=O)(=O)c2ccc3c(c2)OCCO3)c1	15	/	-9	31*	22	/
O=C(NCCCN1CCOCC1)C(=O)N/N=C/c1c2ccccc2cc2ccccc12	-1	-334	-5	0	-1	72*
O=C(C[C@@H]1C[C@H]2c3cc(NC(=O)Nc4ccccc4)ccc3O[C@H]2[C@H](CO)O1)NCc1cccnc1	/	63*[16.7 µM]	/	/	/	8
C[C@H]1CN([C@@H](C)CO)C(=O)c2c(c3ccccc3n2C)-c2ccccc2CO[C@@H]1CN(C)S(=O)(=O)c1cccc(F)c1	/	48[16.7 µM]	/	/	/	102*
COCCNC(=O)C/C(C)=N/NC(=O)C(=O)NC1CCCCC1	-4	-1	-14	1	-4	101*
S=C(NN=Cc1ccccn1)N(Cc1ccccn1)Cc1ccccn1	-8	20	48	-11	-3	20
Cc1ccc2sc(N(CCCN(C)C)C(=O)CCS(=O)(=O)c3ccccc3)nc2c1C	20	1	-17	-17	-3	81*
C/C(=N/NS(=O)(=O)c1ccc(Br)cc1)c1c[nH]c2ccccc12	19	66*	9	2	18	-14

Bioassay records: PubChem, several laboratories
